{"source": "ChEMBL document CHEMBL1811802", "about": "“Synthesis and significant cytostatic activity of 7-hetaryl-7-deazaadenosines” (J Med Chem, 2011)", "key": {"[1]": {"tested_on": "DU-145", "assay": "Metabolic stability in human DU145 cells assessed as nucleoside formation per million of cells at 10 uM after 6 hrs by LC/MS/MS analysis", "format": "ADME, cell-based", "conditions": "du-145, 6 h", "method_in_brief": "(§1)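 Du145 seeded at 60% confluence in MEM/10% FBS; next day exposed to 10 μM compound for 6 or 24 h. Cells trypsinized, extracted in 70% MeOH, dried, resuspended in 1 mM ammonium phosphate pH 8.5. Nucleoside, NMP and NTP quantified by ion-pairing (dimethylhexylamine) LC/MS/MS against untreated-cell-extract standard curves; pmol per million cells.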"}, "[2]": {"tested_on": "DU-145", "assay": "Metabolic stability in human DU145 cells assessed as nucleoside formation per million of cells at 10 uM after 24 hrs by LC/MS/MS analysis", "format": "ADME, cell-based", "conditions": "du-145, 24 h", "method_in_brief": "as §1"}, "[3]": {"tested_on": "DU-145", "assay": "Metabolic stability in human DU145 cells assessed as sodium ((2R,3S,4R,5R)-5-(4-amino-7H-pyrrolo[2,3-d]pyrimidin-7-yl)-3,4-dihydroxytetrahydrofuran-2-yl)methyl hydrogenphosphate-NMP formation per million of cells at 10 uM after 24 hrs by LC/MS/MS analysis", "format": "ADME, cell-based", "conditions": "du-145, 24 h", "method_in_brief": "as §1"}, "[4]": {"tested_on": "DU-145", "assay": "Cytostatic activity against human DU145 cells after 5 days by SRB assay", "format": "functional", "conditions": "DU-145, 120 h", "method_in_brief": "(§2)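 Cells seeded per line density, overnight at 37 °C; day-zero plate TCA-fixed. 5-fold serial dilutions added, 5-day incubation; TCA fixation, 0.057% SRB in 1% acetic acid 30 min, dye dissolved in 10 mM Tris pH 10.5, A500. Growth relative to day-zero and untreated; GIC50 from sigmoidal dose–response fit; mean of two independent experiments.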"}, "[5]": {"tested_on": "HCT-116", "assay": "Cytostatic activity against human HCT116 cells after 5 days by SRB assay", "format": "functional", "conditions": "HCT-116, 120 h", "method_in_brief": "as §2"}, "[6]": {"tested_on": "HCT-15", "assay": "Cytostatic activity against human HCT15 cells after 5 days by SRB assay", "format": "functional", "conditions": "HCT-15, 120 h", "method_in_brief": "as §2"}, "[7]": {"assay": "Cytostatic activity against human Hs578 cells after 5 days by SRB assay", "format": "functional", "conditions": "Hs578, 120 h", "method_in_brief": "as §2"}, "[8]": {"tested_on": "MT4", "assay": "Cytostatic activity against human MT4 cells after 5 days by SRB assay", "format": "functional", "conditions": "MT4, 120 h"}, "[9]": {"tested_on": "CCRF-CEM", "assay": "Cytotoxicity against human CCRF-CEM cells after 3 days by XTT assay", "format": "functional, cell-based", "conditions": "72 h", "method_in_brief": "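Suspension-grown cell lines, 3-day compound incubation; viability read by XTT metabolic assay; IC50 averaged from four independent experiments.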"}, "[10]": {"molecular_target": "Adenosine kinase (Homo sapiens, UniProt P55263)", "sequence (P55263 whole entry)": "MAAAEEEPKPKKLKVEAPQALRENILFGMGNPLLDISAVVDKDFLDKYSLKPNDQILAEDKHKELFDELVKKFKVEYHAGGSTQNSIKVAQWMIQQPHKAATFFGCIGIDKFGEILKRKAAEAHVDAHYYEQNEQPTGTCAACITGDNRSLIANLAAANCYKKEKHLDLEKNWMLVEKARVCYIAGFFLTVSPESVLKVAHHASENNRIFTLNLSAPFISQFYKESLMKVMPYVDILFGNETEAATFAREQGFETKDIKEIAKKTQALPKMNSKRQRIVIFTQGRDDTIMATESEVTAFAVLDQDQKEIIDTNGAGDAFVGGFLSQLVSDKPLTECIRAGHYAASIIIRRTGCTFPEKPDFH", "assay": "Inhibition of human ADK using [3H]-adenosine by scintillation counting"}, "[11]": {"tested_on": "K562", "assay": "Cytotoxicity against human K562 cells after 3 days by MTT assay", "format": "functional, cell-based", "conditions": "K562, 72 h"}, "[12]": {"tested_on": "BV-173", "assay": "Cytotoxicity against human BV173 cells after 3 days by MTT assay", "format": "functional, cell-based", "conditions": "BV-173, 72 h"}, "[13]": {"assay": "Cytotoxicity against human CEM-DNR-bulk cells after 3 days by MTT assay", "format": "functional, cell-based", "conditions": "72 h"}, "[14]": {"tested_on": "L1210", "assay": "Cytotoxicity against mouse L1210 cells after 3 days by MTT assay", "format": "functional, cell-based", "conditions": "L1210, 72 h"}, "[15]": {"tested_on": "EL4", "assay": "Cytotoxicity against mouse EL4 cells after 3 days by MTT assay", "format": "functional, cell-based", "conditions": "EL4, 72 h"}, "[16]": {"tested_on": "MCF7", "assay": "Cytotoxicity against human MCF7 cells after 3 days by MTT assay", "format": "functional, cell-based", "conditions": "MCF7, 72 h"}, "[17]": {"tested_on": "BT-549", "assay": "Cytotoxicity against human BT549 cells after 3 days by MTT assay", "format": "functional, cell-based", "conditions": "BT-549, 72 h"}, "[18]": {"tested_on": "MDA-MB-231", "assay": "Cytotoxicity against human MDA-MB-231 cells after 3 days by MTT assay", "format": "functional, cell-based", "conditions": "MDA-MB-231, 72 h"}, "[19]": {"tested_on": "SK-N-AS", "assay": "Cytotoxicity against human SK-N-AS cells after 3 days by MTT assay", "format": "functional, cell-based", "conditions": "72 h"}, "[20]": {"tested_on": "C6", "assay": "Cytotoxicity against rat C6 cells after 3 days by MTT assay", "format": "functional, cell-based", "conditions": "C6, 72 h"}, "[21]": {"tested_on": "HCT-116", "assay": "Cytotoxicity against human HCT116 cells after 3 days by MTT assay", "format": "functional, cell-based", "conditions": "HCT-116, 72 h"}, "[22]": {"tested_on": "MAT-Ly-Lu", "assay": "Cytotoxicity against rat MAT-LyLu cells after 3 days by MTT assay", "format": "functional, cell-based", "conditions": "72 h"}, "[23]": {"assay": "Cytotoxicity against human NCI-H146 cells after 3 days by MTT assay", "format": "functional, cell-based", "conditions": "NCI-H146, 72 h"}, "[24]": {"tested_on": "HeLa", "assay": "Cytotoxicity against human HeLa cells after 3 days by MTT assay", "format": "functional, cell-based", "conditions": "72 h"}, "[25]": {"tested_on": "SK-MEL-2", "assay": "Cytotoxicity against human SK-MEL-2 cells after 3 days by MTT assay", "format": "functional, cell-based", "conditions": "SK-MEL-2, 72 h"}, "[26]": {"tested_on": "HPAC", "assay": "Cytotoxicity against human HPAC cells after 3 days by MTT assay", "format": "functional, cell-based", "conditions": "72 h"}, "[27]": {"assay": "Cytotoxicity against mouse P388D1 cells after 3 days by MTT assay", "format": "functional, cell-based", "conditions": "P388D1, 72 h"}, "[28]": {"tested_on": "BJ", "assay": "Cytotoxicity against human BJ cells after 3 days by MTT assay", "format": "cell-based", "conditions": "72 h"}, "[29]": {"tested_on": "CCRF-CEM", "assay": "Induction of apoptosis in human CCRF-CEM cells at 5 time GI50 after 4 to 8 hrs using propidium iodide staining by flow cytometry", "format": "functional, cell-based", "method_in_brief": "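CCRF-CEM at 5 × 10^5 cells/ml in RPMI 1640/10% FCS, 37 °C, exposed to 1× or 5× GIC50; vehicle controls in parallel. Ethanol-fixed, RNase-treated, propidium iodide stained, flow cytometry; apoptosis taken as % sub-G1 particles (logarithmic mode).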"}, "[30]": {"tested_on": "CCRF-CEM", "assay": "Cell cycle arrest in human CCRF-CEM cells assessed as accumulation at G2/M phase at 5 time GI50 using propidium iodide staining by flow cytometry", "format": "functional, cell-based", "method_in_brief": "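CCRF-CEM seeded at 5 × 10^5 cells/ml, grown in RPMI 1640 with 10% FCS at 37 °C with 1× or 5× GIC50 of compound; vehicle controls harvested at same times. Cells ethanol-fixed, RNase-treated, stained with propidium iodide, flow cytometry at 488 nm; cell cycle phases scored.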"}, "[31]": {"tested_on": "CCRF-CEM", "assay": "Inhibition of DNA synthesis in human CCRF-CEM cells assessed as BrdU incorporation at 1 to 5 times GI50 after 1 hr by FACS analysis", "format": "functional, cell-based", "conditions": "in the assay text read “at 5 times GI50 after longer incubation” for “at 1 to 5 times GI50 after 1 hr”", "method_in_brief": "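CCRF-CEM cultured as for cell cycle (1× or 5× GIC50), pulsed with 10 μM BrdU for 30 min before harvest. Ethanol-fixed, DNA denatured in 2 M HCl, anti-BrdU then FITC secondary antibody, propidium iodide/RNase counterstain, flow cytometry at 488 nm.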"}, "[32]": {"assay": "Antitumor activity against mouse P388D1 cells xenografted in DBA/2 mouse assessed as increase of lifespan at 75 mg/kg, ip qd administered as 2 cycles on day 1 to 3 and day 8 to 10", "format": "functional", "conditions": "route intraperitoneal", "method_in_brief": "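P388D1 mouse leukemia cells, grown in RPMI with 10% FBS, were implanted ip at 10^5 cells per mouse on day 0 into female DBA/2 mice (18–22 g, SPF) and randomized 10 per group. Dosing was once daily ip in 50% PEG400/deionized water (pH 7.0) on days 1–3 and 8–10, with vehicle for controls. Deaths were recorded daily, and MST and %ILS were calculated.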"}, "[33]": {"assay": "Antitumor activity against mouse P388D1 cells xenografted in DBA/2 mouse assessed as increase of lifespan at 35 mg/kg, ip qd administered as 2 cycles on day 1 to 3 and day 8 to 10", "conditions": "route intraperitoneal"}}, "note": "Active and inactive are the calls of the source. The rule behind the calls is not given here.", "data": [{"smiles": "Nc1ncnc2c1c(-c1cccs1)cn2[C@@H]1O[C@H](CO)[C@@H](O)[C@H]1O", "values": [{"measurement": "Stability", "setting": "[1]", "value": 4.66, "unit": "pmol"}, {"measurement": "Stability", "setting": "[2]", "value": 30.4, "unit": "pmol"}, {"measurement": "Stability", "setting": "[3]", "value": 64, "unit": "pmol"}, {"measurement": "GI50", "setting": "[4]", "value": 133, "unit": "nM"}, {"measurement": "GI50", "setting": "[5]", "value": 2.6, "unit": "nM"}, {"measurement": "GI50", "setting": "[6]", "value": 11, "unit": "nM"}, {"measurement": "GI50", "setting": "[7]", "value": 12, "unit": "nM"}, {"measurement": "GI50", "setting": "[8]", "value": 35, "unit": "nM"}, {"measurement": "IC50", "setting": "[9]", "value": 50, "unit": "nM"}, {"measurement": "IC50", "setting": "[10]", "value": "> 5", "unit": "µM"}, {"measurement": "IC50", "setting": "[11]", "value": 25, "unit": "nM"}, {"measurement": "IC50", "setting": "[12]", "value": 105, "unit": "nM"}, {"measurement": "IC50", "setting": "[13]", "value": 91, "unit": "nM"}, {"measurement": "IC50", "setting": "[14]", "value": 115, "unit": "nM"}, {"measurement": "IC50", "setting": "[15]", "value": 9.3, "unit": "µM"}, {"measurement": "IC50", "setting": "[16]", "value": 528, "unit": "nM"}, {"measurement": "IC50", "setting": "[17]", "value": 119, "unit": "nM"}, {"measurement": "IC50", "setting": "[18]", "value": 26, "unit": "nM"}, {"measurement": "IC50", "setting": "[19]", "value": "> 10", "unit": "µM"}, {"measurement": "IC50", "setting": "[20]", "value": 4.54, "unit": "µM"}, {"measurement": "IC50", "setting": "[21]", "value": 60, "unit": "nM"}, {"measurement": "IC50", "setting": "[22]", "value": 180, "unit": "nM"}, {"measurement": "IC50", "setting": "[23]", "value": "> 10", "unit": "µM"}, {"measurement": "IC50", "setting": "[24]", "value": 33, "unit": "nM"}, {"measurement": "IC50", "setting": "[25]", "value": 1980, "unit": "nM"}, {"measurement": "IC50", "setting": "[26]", "value": 70, "unit": "nM"}, {"measurement": "IC50", "setting": "[27]", "value": 28, "unit": "nM"}, {"measurement": "IC50", "setting": "[28]", "value": 9.85, "unit": "µM"}, {"measurement": "Activity", "setting": "[29]", "value": "Active"}, {"measurement": "Activity", "setting": "[30]", "value": "Active"}, {"measurement": "inhibition", "setting": "[31]", "value": "Active"}, {"measurement": "Activity", "setting": "[32]", "value": 29, "unit": "%"}, {"measurement": "Activity", "setting": "[33]", "value": 28, "unit": "%"}]}]}
